Screens deposited in PubChem BioAssay by several laboratories.
Rows were chosen to be rich in hits. Some 2.7% of all compounds tested hit in one or more screens of this group.
sdo1 growth – compounds rescuing growth of sdo1-depleted yeast, bone marrow failure model | AID 817 | 140,000 compounds, 0.21% hits | z-score at 10 µM | S. cerevisiae sdo1-depleted JHY4D growth rescue, OD600 30 h; stronger effect = higher value; pdr5 snq2 efflux-pump mutant strain;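 active = z-score above 3 at both the 24 hr and the 30 hr optical density reads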;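 also: z-score against mean and SD of all compound wells on the same plate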
RAM inhibit – inhibitors of the yeast RAM network. inhibition, % at 50 µM. 190,000 compounds, 1.8% hits. S. cerevisiae dse1pr::URA3 reporter, 5-FOA growth OD615, 2 d; analog-sensitive cbk1-as2 kinase mutant strain;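 active = inhibition above a set limit, 3 SD over mean compound inhibition, cut at about 8.4% in these data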;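 also: 0% = DMSO-only wells with no growth and 100% = 10 µM 1-NA-PP1 full growth; inhibition rescues growth on 5-FOA so higher OD means more RAM inhibition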
Yeast life ext – extends the lifespan of yeast; S. cerevisiae growth with nicotinamide, OD615; deaD strain in restrictive glucose medium; inhibition of the nicotinamide effect, % at 10 µM; 130,000 compounds, 0.68% hits; AID 775;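 active = inhibition above a set limit, placed 3 SD over the median of all compounds, cut at about 26% in these data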;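 also: 0% = nicotinamide-treated wells and 100% = cells grown without nicotinamide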
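Material: Modified budding yeast, DeaD strain | Medium: Restrictive glucose medium | Probe or stimulus: 1.5 mM nicotinamide | Dosing: Single dose 10 µM compound, 0.25% DMSO | Times: 48 h at 30 °C | Technique: OD615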
BB579 growth dn – chemicals that inhibit yeast BB579 growth in restrictive medium (lifespan-shortening candidates); S. cerevisiae BB579 growth, OD615, 48 h; inhibition, % at 10 µM; 140,000 compounds, 0.51% hits;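 active = inhibition above a set limit, 3 SD over the mean compound inhibition, cut at about 44% in these data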
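Test system: Saccharomyces cerevisiae DeaD strain BB579, replicative lifespan model yeast | Buffer or medium: Restrictive CSMM-D medium | Doses: One dose, 10 µM compound with 0.25% DMSO | Incubation: 48 h exposure, 30 °C | Detection: Culture absorbance at 615 nm | Control set: Amphotericin B at 10 µg/mL as positive control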
RAM efflux-def – RAM network inhibition, efflux-deficient strain; shares compounds with RAM inhibit; S. cerevisiae efflux-deficient reporter strain, 5-FOA growth OD615, 2 days; max inhibition, %; 1,200 tested, under 10 active; call rule not given here;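 also: plate controls were vehicle for no effect and reference inhibitor for full effect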
Numbers without * were called inactive; . = no result given.

SMILES	sdo1 growth	RAM inhibit	Yeast life ext	BB579 growth dn	RAM efflux-def
Cc1ccc(S(=O)(=O)N2CCC(=O)N(C(COCc3ccc(C(F)(F)F)cc3)C(C)C)CC2)cc1 (stereo not given)	-0.96	11.9*	11.9	-41.8	1.5
CCC(C)N1C(=O)CN(C2CCCCCC2)C(=O)C1c1ccccc1F (stereo not given)	.	-0.1	.	.	.
O=C(CCOc1ccccc1)Nc1cccc(S(=O)(=O)Nc2ccccc2Cl)c1	-0.7	17.6*	6.1	-4.5	1.5
CC1CCc2nc(NC(=O)Nc3ccc4c(c3)OCO4)sc2C1 (stereo not given)	-1.11	22.8*	-3.4	-26.9	1.9
N/C(=N\OC(=O)COc1ccc(Cl)cc1Cl)c1ccncc1	.	-0.3	.	.	.
COc1ccc([N+](=O)[O-])cc1NC(=O)c1ccc(-n2nc(C)cc2C)cc1	.	1.7	.	.	.
C=CCN(c1ccccc1Cl)S(=O)(=O)c1cccc(C(=O)NCCc2ccc(OC)cc2)c1	-0.63	14.4*	7.8	-50.2	3.5
CCC(C)N1C(=O)/C(=C/c2c(NCCCOC(C)C)nc3c(C)cccn3c2=O)SC1=S (stereo not given)	1	18.4*	-7.2	-48.5	2.9
c1cnc(N2CCN(c3cnccn3)CC2)nc1	.	0.3	.	.	.
Cc1ccc(Cl)cc1N1CCN(S(=O)(=O)c2ccc3[nH]c(=O)c(=O)[nH]c3c2)CC1	.	12.2*	.	.	2.3
CCCn1c(=O)c(C(=O)Nc2ccccc2C(=O)OCC)c(O)c2ccccc21	0.09	15.6*	13.0	-24.7	2.6
CCCC(c1nnnn1CC1CCCO1)N1CCN(c2nc3ccccc3s2)CC1 (stereo not given)	-0.93	2.8	.	-41.0	.
CC(C)c1ccc(/C=C(\c2nc3ccccc3[nH]2)S(=O)(=O)c2ccccc2)cc1	-1.77	18.6*	5.7	-47.1	2.6
COC(=O)CSc1ccc(S(=O)(=O)N2CCOCC2)cc1[N+](=O)[O-]	0.95	0.9	-1.1	-35.9	.
Cc1[nH]nc2c1/C(=N\O)CCC2	.	1.5	.	.	.
CC(SCC(=O)NC(C)C1CC2CCC1C2)C(=O)O (stereo not given)	0.31	-0.8	-3.3	9.8	.
COc1cccc(CSc2nc3cc4c(cc3cc2C)OCCO4)c1	-0.41	18.0*	-3.4	-35.3	2.6
CC(C)c1ccc(CNC(=O)CSCC(=O)Nc2ccc3ccccc3c2)cc1	-1.29	13.1*	-2.8	-29.7	1.4
CC(C)OC(=O)c1ccc(N)cc1	.	0.2	.	.	.
Nc1c(C(=O)O)ccc2c1C(=O)c1ccccc1C2=O	.	0.5	.	.	.
O=C(Nc1ccc(F)cc1)C1=CC(=O)N2CCN=C2S1	.	0.3	.	.	.
O=C(OCC#CCSc1nnc(-c2cccc3ccccc23)o1)c1cccs1	-0.31	14.5*	-8.6	-45.0	2.1
Cn1cc(/C=C(\C#N)C(=O)Nc2ncc(Cc3cccc(Cl)c3)s2)c2ccccc21	-0.36	6.2	4.0	-24.3	.
COc1cccc(N/C(SCc2ccccc2Cl)=C(/C#N)C(=O)NCc2cccs2)c1	1.39	15.7*	6.5	-37.9	3.0
COc1nc(-c2ccccc2)ccc1-c1noc(COc2ccccc2)n1	-0.12	13.2*	-5.0	-12.5	3.6
SMILES	sdo1 growth	RAM inhibit	Yeast life ext	BB579 growth dn	RAM efflux-def
CCOC(=O)C(=Cc1ccc(-n2ccnc2)cc1)C(=O)OCC	.	0.2	.	.	.
CCCc1nn(C)c(C(=O)Nc2ccc(C(C)(C)C)cc2)c1Cl	0.24	13.0*	11.6	-30.9	3.9
CN(c1ccc([N+](=O)[O-])cc1/C=N/NC(=O)COc1ccccc1)C1CCCCC1	-0.97	4.4	-3.4	-21.0	.
CSc1ccccc1C(=O)N1CCc2ccccc2C1	.	-1.0	.	.	.
COc1ccc(C(=O)/C=C/C(=O)N(CC(=O)NCCC(C)C)Cc2cccs2)c(O)c1	.	11.8*	.	.	6.6
CCCCN(CCCC)C(=S)NC(=O)c1ccccc1Cl	-1.07	-0.5	18.7	-1.0	.
COc1ccccc1-c1nc(C#N)c(N2CCC(Cc3ccccc3)CC2)o1	-1.1	13.1*	-9.0	-48.4	5.0
COc1ccc(C(=O)/C=C/c2ccc(OC)c(COc3ccc(F)cc3)c2)cc1	-0.84	18.4*	3.0	-33.2	3.4
CN(C)C(=O)c1nnsc1Sc1ccc(Cl)cc1	.	0.9	.	.	.
COc1cc(NC2c3ccccc3C(=O)N2c2cc(C)ccn2)cc(OC)c1OC (stereo not given)	0.24	-0.8	12.0	-13.3	.
O=C(CC(Nc1ccccc1Cl)C(=O)OCC(=O)c1cccs1)c1ccccc1 (stereo not given)	-1.19	18.9*	-3.4	-35.1	2.0
CCOC(=O)C(C)Sc1nc(-c2cccs2)ccc1C#N (stereo not given)	-1.53	12.9*	-14.1	-23.2	2.0
CCN(CC)S(=O)(=O)c1ccc(NCC2COc3ccccc3O2)c([N+](=O)[O-])c1 (stereo not given)	-0.41	17.4*	-1.9	-37.7	3.3
CCOCCCNC(=O)/C(C#N)=C/c1ccc(-c2ccc(S(=O)(=O)N3CCOCC3)cc2)o1	0.34	12.3*	0.4	-27.1	3.4
COc1ccc(CN2C(=O)c3ccccc3C(/C=N\OCc3ccc(C)cc3)C2=O)cc1 (stereo not given)	0.77	13.6*	-0.3	-35.5	4.1
O=C(Nc1ccc(F)c(Cl)c1)c1ccc2c(=O)n3c(nc2c1)CCCCC3	-3.24	2.7	-5.7	-17.1	.
CCCCc1ccc(-c2csc(/C(C#N)=C\c3ccc(C)o3)n2)cc1	-0.17	13.8*	39.9	-26.2	6.2
CCc1ccc(C(=O)COC(=O)C(Cc2ccccc2)NC(=O)c2ccc(Cl)cc2)cc1 (stereo not given)	-0.37	16.6*	-18.2	-58.9	3.4
CCCCc1ccc(N=N/C(C(=O)Nc2ccccc2OC)=C(/C)O)cc1	0.24	19.8*	14.3	-57.7	7.8
Cc1cccc(C)c1OCC(O)Cn1c2ccccc2c2ccccc21 (stereo not given)	-2.22	15.2*	-5.2	-34.4	6.8
COc1cc(O)sc1C=Nc1ccc(Cl)cc1Cl	.	4.1	.	.	.
O=C(c1ccc(OCC2CCCO2)cc1)N1CCN(c2ccccc2)CC1 (stereo not given)	0.54	-0.5	-6.7	-39.0	.
COC(=O)c1cc(=O)n(Cc2ccc(F)cc2)c(=NCc2ccc(F)cc2)s1	.	13.6*	.	.	2.6
COc1ccc(-n2nc(C(=O)Nc3ccc(OC)c(OC)c3)c3c4ccccc4n(C)c3c2=O)cc1	-0.05	12.6*	-1.7	-81.9	4.6
O=C(O)/C=C/C(=O)N(Cc1ccccc1)Cc1ccco1	0.58	-0.9	2.9	3.1	.
